pIC50: −log10 of the molar value. The source made the active and inactive calls. The rule behind the calls is not given here.
How the values were obtained:
[1] = test system: HUVEC; assay: Inhibition of BMP signalling pathway in BMP9-stimulated human HUVEC cells assessed as decrease in SMAD1 phosphorylation at 25 uM preincubated for 30 mins followed by BMP2 stimulation and measured after 15 mins by Western blot analysis; assay type: cell-based; details: time 45.0 min
Summary of the method: (§1)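 HUVECs, about 3 × 10^5 per well, starved overnight in Kaighn's F-12 with 0.5% FBS and 30 μg/mL endothelial cell growth supplement. Pretreated 30 min with inhibitor, then stimulated with 0.5 ng/mL BMP9. Lysed in M-PER with protease and phosphatase inhibitors. Western blot for pSMAD1/5, SMAD1 and SMAD5, quantified by densitometry.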

[2] = molecular target: Activin receptor type-1-like (Homo sapiens, UniProt P37023); assay: Inhibition of ACVRL1 (unknown origin) by LanthaScreen TR-FRET assay
Sequence of Activin receptor type-1-like (P37023 whole entry): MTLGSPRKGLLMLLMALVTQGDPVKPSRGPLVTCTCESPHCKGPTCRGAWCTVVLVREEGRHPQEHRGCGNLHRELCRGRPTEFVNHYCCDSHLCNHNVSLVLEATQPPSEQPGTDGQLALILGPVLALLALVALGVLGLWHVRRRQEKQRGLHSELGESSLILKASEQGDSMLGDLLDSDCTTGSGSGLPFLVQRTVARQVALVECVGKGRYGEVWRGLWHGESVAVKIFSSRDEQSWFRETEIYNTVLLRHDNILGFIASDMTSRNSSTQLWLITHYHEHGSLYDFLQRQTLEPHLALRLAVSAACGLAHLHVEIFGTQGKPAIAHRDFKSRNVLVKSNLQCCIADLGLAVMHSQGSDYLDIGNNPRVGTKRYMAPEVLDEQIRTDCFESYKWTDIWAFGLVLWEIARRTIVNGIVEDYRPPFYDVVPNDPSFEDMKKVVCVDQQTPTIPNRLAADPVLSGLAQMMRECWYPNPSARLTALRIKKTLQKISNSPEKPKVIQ
Summary of the method: (§2)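 Outsourced SelectScreen profiling using a LanthaScreen TR-FRET binding format, in which a tight-binding tracer is displaced from the kinase.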

[3] = molecular target: T1, TGF-beta receptor type-1 (Homo sapiens, UniProt P36897); assay: (§3) Inhibition of TGFBR1 (unknown origin) by LanthaScreen TR-FRET assay; summary of the method: as §2
T1 sequence (P36897 whole entry): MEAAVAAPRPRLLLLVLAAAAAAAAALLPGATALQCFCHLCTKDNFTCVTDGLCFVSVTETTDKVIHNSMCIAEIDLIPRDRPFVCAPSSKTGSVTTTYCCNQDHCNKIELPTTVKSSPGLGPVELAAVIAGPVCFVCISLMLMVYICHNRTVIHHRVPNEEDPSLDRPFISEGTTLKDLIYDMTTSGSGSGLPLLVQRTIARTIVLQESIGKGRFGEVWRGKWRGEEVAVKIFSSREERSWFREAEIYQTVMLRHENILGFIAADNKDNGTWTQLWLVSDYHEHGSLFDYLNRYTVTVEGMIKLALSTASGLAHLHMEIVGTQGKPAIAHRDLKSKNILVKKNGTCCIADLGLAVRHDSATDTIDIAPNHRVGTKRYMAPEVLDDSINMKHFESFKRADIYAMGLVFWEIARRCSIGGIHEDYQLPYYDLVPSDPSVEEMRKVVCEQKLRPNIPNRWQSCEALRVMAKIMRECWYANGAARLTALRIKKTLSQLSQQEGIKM

[4] = test system: HUVEC; assay: Inhibition of BMP signalling pathway in BMP9-stimulated human HUVEC cells assessed as decrease in SMAD5 phosphorylation at 25 uM preincubated for 30 mins followed by BMP2 stimulation and measured after 15 mins by Western blot analysis; assay type: cell-based; details: time 45.0 min; summary of the method: as §1
[5] = test system: HEK293T; assay: Inhibition of BMP signalling pathway in BMP2-stimulated human HEK293T cells assessed as decrease in SMAD1 phosphorylation at 25 uM preincubated for 30 mins followed by BMP2 stimulation and measured after 15 mins by Western blot analysis; assay type: cell-based; details: time 45.0 min
Summary of the method: (§4)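 HEK293T cells, 3 × 10^5 per well, starved overnight in DMEM with 2 mM glycine and 2% heat-inactivated FBS. Pretreated 30 min with inhibitor, then 5 ng/mL BMP2 for 15 min. Lysed in M-PER with protease inhibitors. Western blot for pSMAD1/5, SMAD1, SMAD5 and GAPDH, quantified by densitometry.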

[6] = molecular target: Activin receptor type-2A (Homo sapiens, UniProt P27037); assay: Inhibition of ACVR2A (unknown origin) by LanthaScreen TR-FRET assay; summary of the method: as §2
Sequence of Activin receptor type-2A (P27037 whole entry): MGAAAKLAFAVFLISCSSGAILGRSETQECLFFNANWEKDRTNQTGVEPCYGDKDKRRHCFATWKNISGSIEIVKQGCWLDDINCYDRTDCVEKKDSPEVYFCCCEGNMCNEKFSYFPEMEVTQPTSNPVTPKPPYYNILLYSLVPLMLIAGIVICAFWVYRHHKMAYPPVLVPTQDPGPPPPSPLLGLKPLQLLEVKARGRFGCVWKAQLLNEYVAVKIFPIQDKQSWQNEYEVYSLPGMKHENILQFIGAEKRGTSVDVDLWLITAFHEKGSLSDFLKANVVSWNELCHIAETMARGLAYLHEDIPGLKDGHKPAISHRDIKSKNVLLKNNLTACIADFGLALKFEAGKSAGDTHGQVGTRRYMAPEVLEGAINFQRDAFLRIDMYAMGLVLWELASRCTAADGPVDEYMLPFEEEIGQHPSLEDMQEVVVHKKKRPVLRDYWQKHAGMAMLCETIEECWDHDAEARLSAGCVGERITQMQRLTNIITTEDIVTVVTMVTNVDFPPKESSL

[7] = test system: HEK293T; assay: Inhibition of BMP signalling pathway in BMP2-stimulated human HEK293T cells assessed as decrease in SMAD5 phosphorylation at 25 uM preincubated for 30 mins followed by BMP2 stimulation and measured after 15 mins by Western blot analysis; assay type: cell-based; details: time 45.0 min; summary of the method: as §4
[8] = molecular target: Bone morphogenetic protein receptor type-1B (Homo sapiens, UniProt O00238); assay: Inhibition of BMPR1B (unknown origin) by LanthaScreen TR-FRET assay; summary of the method: as §2
Sequence of Bone morphogenetic protein receptor type-1B (O00238 whole entry): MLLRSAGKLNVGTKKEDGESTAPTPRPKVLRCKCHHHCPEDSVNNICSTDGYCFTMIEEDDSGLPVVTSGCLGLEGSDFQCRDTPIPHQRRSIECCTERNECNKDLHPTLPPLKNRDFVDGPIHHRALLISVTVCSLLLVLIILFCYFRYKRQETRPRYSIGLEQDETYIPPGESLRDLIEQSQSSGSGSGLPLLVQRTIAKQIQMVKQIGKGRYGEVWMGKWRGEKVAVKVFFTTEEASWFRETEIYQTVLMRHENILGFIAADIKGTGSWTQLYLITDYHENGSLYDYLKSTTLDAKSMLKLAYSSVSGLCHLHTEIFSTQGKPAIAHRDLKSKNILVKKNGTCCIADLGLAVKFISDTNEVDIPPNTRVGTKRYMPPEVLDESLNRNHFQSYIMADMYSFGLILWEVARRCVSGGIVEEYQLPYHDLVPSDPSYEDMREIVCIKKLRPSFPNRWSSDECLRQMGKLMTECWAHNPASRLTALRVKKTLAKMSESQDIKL

[9] = molecular target: Bone morphogenetic protein receptor type-1A (Homo sapiens, UniProt P36894); assay: Inhibition of BMPR1A (unknown origin) by LanthaScreen TR-FRET assay; summary of the method: as §2
Sequence of Bone morphogenetic protein receptor type-1A (P36894 whole entry, the tested form may be a part): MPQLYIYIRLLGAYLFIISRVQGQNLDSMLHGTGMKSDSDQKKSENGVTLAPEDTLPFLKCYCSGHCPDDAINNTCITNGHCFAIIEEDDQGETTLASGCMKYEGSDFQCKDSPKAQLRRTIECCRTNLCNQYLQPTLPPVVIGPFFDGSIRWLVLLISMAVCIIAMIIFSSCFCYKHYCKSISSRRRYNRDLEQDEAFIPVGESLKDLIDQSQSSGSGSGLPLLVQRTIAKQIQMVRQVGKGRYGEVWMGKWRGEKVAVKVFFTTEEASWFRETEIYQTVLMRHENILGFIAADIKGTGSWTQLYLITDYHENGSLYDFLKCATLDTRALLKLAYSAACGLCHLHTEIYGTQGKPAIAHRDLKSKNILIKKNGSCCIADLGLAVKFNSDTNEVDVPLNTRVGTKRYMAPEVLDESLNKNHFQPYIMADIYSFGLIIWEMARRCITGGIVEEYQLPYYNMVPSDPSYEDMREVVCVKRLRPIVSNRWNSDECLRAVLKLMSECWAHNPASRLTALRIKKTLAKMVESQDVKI

[10] = molecular target: T2, Bone morphogenetic protein receptor type-2 (Homo sapiens) (UniProt Q13873); assay: Binding affinity to recombinant C-terminal 6His-tagged human BMPR2 (188 to 517 residues) expressed in Escherichia coli Rosetta assessed as change in melting temperature at 50 uM by SYPRO Orange dye based thermal shift assay
T2 sequence (whole entry): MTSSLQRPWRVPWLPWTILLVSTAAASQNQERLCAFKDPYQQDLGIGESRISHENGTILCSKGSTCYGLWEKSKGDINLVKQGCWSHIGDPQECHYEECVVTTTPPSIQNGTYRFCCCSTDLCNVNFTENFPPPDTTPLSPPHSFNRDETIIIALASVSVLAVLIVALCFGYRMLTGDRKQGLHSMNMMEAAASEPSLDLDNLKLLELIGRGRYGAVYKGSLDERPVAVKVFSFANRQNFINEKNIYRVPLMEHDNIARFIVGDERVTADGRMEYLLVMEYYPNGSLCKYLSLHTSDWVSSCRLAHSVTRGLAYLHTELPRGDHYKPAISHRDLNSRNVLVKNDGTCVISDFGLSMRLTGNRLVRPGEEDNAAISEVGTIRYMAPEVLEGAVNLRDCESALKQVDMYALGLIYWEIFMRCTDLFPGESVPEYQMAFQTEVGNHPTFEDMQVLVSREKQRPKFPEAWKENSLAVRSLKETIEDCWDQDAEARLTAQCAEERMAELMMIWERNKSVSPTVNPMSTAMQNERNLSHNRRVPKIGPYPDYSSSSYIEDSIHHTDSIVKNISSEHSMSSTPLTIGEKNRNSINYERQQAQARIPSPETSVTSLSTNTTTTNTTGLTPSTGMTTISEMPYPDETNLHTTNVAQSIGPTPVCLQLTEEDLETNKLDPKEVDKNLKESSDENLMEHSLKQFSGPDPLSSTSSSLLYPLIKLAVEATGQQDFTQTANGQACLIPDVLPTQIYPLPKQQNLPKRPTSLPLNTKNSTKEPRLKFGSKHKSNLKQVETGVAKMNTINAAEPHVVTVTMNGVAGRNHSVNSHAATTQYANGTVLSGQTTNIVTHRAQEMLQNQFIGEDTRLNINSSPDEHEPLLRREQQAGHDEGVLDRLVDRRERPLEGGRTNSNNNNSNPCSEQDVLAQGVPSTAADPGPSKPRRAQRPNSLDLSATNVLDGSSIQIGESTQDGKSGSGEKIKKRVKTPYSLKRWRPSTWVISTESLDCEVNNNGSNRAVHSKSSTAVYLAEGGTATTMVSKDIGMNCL
Summary of the method: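 BMPR2 kinase domain-His (purified by IMAC, anion exchange and size exclusion) at 1 μg per 10 μL reaction in 50 mM Tris–HCl pH 7.5, 150 mM NaCl with SYPRO Orange 5×. Compound at 50 μM. Scanned 20 to 95 °C with fluorescence read every 10 s. Tm from the melt curve; averages of three technical replicates.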

[11] = molecular target: T3, TGF-beta receptor type-1 (Homo sapiens) (UniProt P36897); assay: as §3; summary of the method: as §2
T3 sequence (whole entry): T1 sequence (P36897 whole entry)

SMILES | inhibition [1] | pIC50 [2] | pIC50 [3] | inhibition [4] | inhibition [5] | inhibition [6] | inhibition [7] | pIC50 [8] | pIC50 [9] | ΔTm [10] [°C] | inhibition [11] | inhibition [8] | inhibition [9]
NC(=O)c1cccc(CNC(=O)c2ccc3nc(-c4ccc5cnccc5c4)n(C4CCCC4)c3c2)c1 | Active | 6.88 | < 6.00 | Active | Active | inactive | Active | < 6.00 | < 6.00 |  |  |  | 
CNC(=O)[C@@H]1CC[C@@H](n2c(-c3ccc4cnccc4c3)nc3ccc(C(=O)NCc4cccc(C(N)=O)c4)cc32)C1 |  | 6.57 | < 6.00 |  |  | inactive |  | < 6.00 | < 6.00 | 15.7 |  |  | 
CNC(=O)CCc1ccc(C(=O)NCc2cccc(N3CCN(c4nc(Nc5cccc(S(N)(=O)=O)c5)ncc4OC)CC3)c2)cc1 |  |  |  |  |  | inactive |  |  |  | 13.9 | inactive | inactive | inactive
COc1cnc(Nc2cccc(S(N)(=O)=O)c2)nc1N1CCN(c2ccccc2)C(=O)C1 | Active |  |  | Active | Active | inactive | Active |  |  |  | inactive | inactive | inactive

Source: ChEMBL document CHEMBL5316332 (J Med Chem, 2023)
